ChEMBL document CHEMBL4725317 (Bioorg Med Chem Lett, 2020)
Calls of active or inactive are those of the source. The rule behind the calls is not given here.

Assays:
[1] = Stability of compound in rat liver microsomes assessed as parent compound remaining at 1 uM measured at 10 mins in presence of NADPH; format: ADME, Microsome; details: liver microsomes, read-out: Stabilty
How it was run: (§1)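 Test compound at 1 μM with human, mouse or rat liver microsomes (0.5 mg/ml protein) plus NADPH cofactor; final solvents 0.01% DMSO, 0.05% acetonitrile; percent parent remaining at 10 min. Verapamil, cerivastatin and warfarin as positive controls. SD given when multiple batches were tested.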

[2] = Stability of compound in human liver microsomes assessed as parent compound remaining at 1 uM measured at 10 mins in presence of NADPH; format: ADME, Microsome; details: for remaining at 10 min, 1 µM: liver microsomes, read-out: Stabilty; how it was run: as §1
[3] = Stability of compound in mouse liver microsomes assessed as parent compound remaining at 1 uM measured at 10 mins in presence of NADPH; format: ADME, Microsome; details: read-out: Stabilty; how it was run: as §1
[4] = In vivo inhibition of SGLT2 in overnight fasted Sprague-Dawley rat assessed as amount of urinary glucose excretion assessed per 4 hrs at 10 mg/kg, po; format: functional
How it was run: (§2)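 Overnight-fasted SD rats dosed orally at 1 or 10 mg/kg in 0.5% Methocel (vehicle controls) 60 min before oral glucose challenge. […] N=8 per group; mean ± SEM; one-way ANOVA-Dunnett.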

[5] = Oral bioavailability in Sprague-Dawley rat at 10 mg/kg; format: ADME, organism-based; details: in vivo
How it was run: (§3)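 Male Sprague Dawley rats dosed 2 mg/kg IV (vehicle 20% HPbCD) or 10 mg/kg PO (vehicle 0.5% Methocel); pharmacokinetic parameters derived from plasma exposure.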

Rattus norvegicus [6] = assay: Hypoglycemic activity in overnight fasted Sprague-Dawley rat assessed as percent reduction in blood glucose AUC at 1 mg/kg, po measured after 4 hrs post glucose challenge by OGTT relative to control; format: functional; set-up: scale not given: the % may be the effect or the level left; how it was run: as §2
[7] = Volume of distribution at steady state in Sprague-Dawley rat at 2 mg/kg, iv or 10 mg/kg, po; format: ADME, organism-based; details: in vivo, read-out: Vdss; how it was run: as §3
[8] = AUC (0 to infinity) in Sprague-Dawley rat at 2 mg/kg, iv or 10 mg/kg, po; format: ADME, organism-based; set-up: dose 10 mg/kg; details: in vivo; how it was run: as §3
Rattus norvegicus [9] = assay: Hypoglycemic activity in overnight fasted Sprague-Dawley rat assessed as percent reduction in blood glucose AUC at 10 mg/kg, po measured after 4 hrs post glucose challenge by OGTT relative to control; format: functional; set-up: scale not given: the % may be the effect or the level left; how it was run: as §2
[10] = Tmax in Sprague-Dawley rat at 2 mg/kg, iv or 10 mg/kg, po; format: ADME, organism-based; details: in vivo; how it was run: as §3
[11] = Half life in Sprague-Dawley rat at 2 mg/kg, iv; format: ADME, organism-based; details: in vivo; how it was run: as §3
[12] = Half life in human liver microsomes at 1 uM measured at 10 mins in presence of NADPH; format: ADME, Microsome
[13] = In vivo inhibition of SGLT1 in overnight fasted Sprague-Dawley rat assessed as amount of urinary glucose excretion assessed per 4 hrs at 1 mg/kg, po; format: functional; how it was run: as §2
[14] = Cmax in Sprague-Dawley rat at 2 mg/kg, iv or 10 mg/kg, po; format: ADME, organism-based; set-up: dose 10 mg/kg; details: in vivo; how it was run: as §3
[15] = Clearance in Sprague-Dawley rat at 2 mg/kg, iv or 10 mg/kg, po; format: ADME, organism-based; details: in vivo; how it was run: as §3
[16] = Volume of distribution at steady state in C57BL mouse at 5 mg/kg, iv or 20 mg/kg, po; format: ADME, organism-based; details: in vivo, read-out: Vdss
How it was run: (§4)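 Male C57 black mice given 5 mg/kg IV in 20% HPbCD or 20 mg/kg PO in 0.5% Methocel; plasma pharmacokinetic parameters derived from these dosings.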

Rattus norvegicus [17] = assay: Hypoglycemic activity in overnight fasted po dosed Sprague-Dawley rat assessed as reduction in blood glucose AUC treated 60 mins prior to glucose challenge and measured up to 120 mins by OGTT; format: functional, organism-based; details: dose mg/kg 1-10, time 60.0 min
[18] = Clearance in C57BL mouse at 5 mg/kg, iv or 20 mg/kg, po; format: ADME, organism-based; details: in vivo; how it was run: as §4
[19] = In vivo inhibition of SGLT1/2 in overnight fasted Sprague-Dawley rat assessed as amount of urinary glucose excretion assessed per 4 hrs at 1 mg/kg, po; format: functional; how it was run: as §2
[20] = Tmax in C57BL mouse at 5 mg/kg, iv or 20 mg/kg, po; format: ADME, organism-based; details: in vivo; how it was run: as §4
[21] = In vivo inhibition of SGLT1/2 in overnight fasted Sprague-Dawley rat assessed as amount of urinary glucose excretion assessed per 4 hrs at 10 mg/kg, po; format: functional; how it was run: as §2
[22] = Half life in C57BL mouse at 5 mg/kg, iv; format: ADME, organism-based; details: in vivo; how it was run: as §4
[23] = AUC (0 to infinity) in C57BL mouse at 5 mg/kg, iv or 20 mg/kg, po; format: ADME, organism-based; set-up: dose 20 mg/kg; details: in vivo; how it was run: as §4
Mus musculus [24] = assay: Antihyperglycemic activity in db/db mouse assessed as decrease in blood glucose level at 10 mg/kg, po administered as single dose measured up to 24 hrs; format: functional, organism-based; details: time hrs <=24
How it was run: (§5)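 Male db/db mice given a single oral 10 mg/kg dose or vehicle; fed blood glucose followed up to 24 h and 24-h urinary glucose excretion collected. Mean ± SE versus vehicle controls.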

[25] = Oral bioavailability in C57BL mouse at 20 mg/kg; format: ADME, organism-based; details: in vivo; how it was run: as §4
[26] = Cmax in C57BL mouse at 5 mg/kg, iv or 20 mg/kg, po; format: ADME, organism-based; set-up: dose 20 mg/kg; details: in vivo; how it was run: as §4
Rattus norvegicus [27] = assay: In vivo inhibition of SGLT1/2 in overnight fasted po dosed Sprague-Dawley rat assessed as reduction in blood glucose by OGTT; format: functional, organism-based; details: dose mg/kg 1-10
Mus musculus [28] = assay: Antihyperglycemic activity in db/db mouse assessed as increase in urinary glucose excretion at 10 mg/kg, po administered as single dose measured up to 24 hrs; format: functional, organism-based; details: time hrs <=24; how it was run: as §5
Rattus norvegicus [29] = assay: Hypoglycemic activity in overnight fasted po dosed Sprague-Dawley rat assessed as reduction in blood glucose treated 60 mins prior to glucose challenge by OGTT; format: functional, organism-based; details: dose mg/kg 1-10, time 60.0 min

Row | SMILES | remaining at 10 min, 1 µM [1] [%] | remaining at 10 min, 1 µM [2] [%] | remaining at 10 min, 1 µM [3] [%] | bioavailability [5] [%] | Vd [7] [L/kg] | Tmax [10] [h] | half-life [11] [h] | Cmax [14] [ng/mL] | clearance [15] [mL/min/kg] | also measured
1 | COc1cc(O)c([C@@H]2O[C@H](CO)C(F)(F)[C@H](O)[C@H]2O)cc1Cc1ccc2c(c1)OCCO2 | 26 | 99 | 97 | – | – | – | – | – | – | –
2 | C[C@]1(F)[C@H](O)[C@@H](O)[C@H](c2cc(Cc3cc4ccccc4s3)c(Cl)cc2O)O[C@@H]1CO | 15 | 89 | 105 | – | – | – | – | – | – | –
3 | C[C@]1(F)[C@H](O)[C@@H](O)[C@H](c2cc(Cc3ccc4c(c3)OCCO4)c(Cl)cc2O)O[C@@H]1CO | 56 | 74 | 96 | – | – | – | – | – | – | –
4 | OC[C@H]1O[C@@H](c2cc(Cc3cc4ccccc4s3)c(Cl)cc2O)[C@H](O)[C@@H](O)C1(F)F | 94 | – | 106 | 46.8 | 0.91 | 0.31 | 3.71 | 5240 | 3.92 | Activity [4]: 0.005 g; Activity (Rattus norvegicus [6]): 16%; AUC(0-inf) [8]: 18600 ng·h/mL; Activity (Rattus norvegicus [9]): 41.4%; t1/2 [12]: > 3 h; Stabilty ([2]; microsomes, 10 min, 1 µM): 120%; Activity [13]: 0.001 g
5 | COc1cc(O)c([C@@H]2O[C@H](CO)C(F)(F)[C@H](O)[C@H]2O)cc1Cc1ccc2c(c1)CCCO2 | 57 | 95 | 85 | 22.3 | 3.85 | 0.25 | 2.28 | 258 | 75.6 | Vd [16]: 0.96 L/kg; Activity (Rattus norvegicus [17]): Dose-dependent effect; Activity (Rattus norvegicus [6]): 38.3%; AUC(0-inf) [8]: 524 ng·h/mL; clearance [18]: 19 mL/min/kg; Activity [19]: 0.002 g; Tmax [20]: 1 h; Activity [21]: 0.2 g; Activity (Rattus norvegicus [9]): 60.7%; half-life [22]: 0.83 h; AUC(0-inf) [23]: 9160 ng·h/mL; Activity (Mus musculus [24]): Active; bioavailability [25]: 52.1%; Cmax [26]: 4680 ng/mL; inhibition (Rattus norvegicus [27]): Dose-dependent effect; Activity (Mus musculus [28]): Active; Activity (Rattus norvegicus [29]): Dose-dependent effect
6 | COc1cc(O)c([C@@H]2O[C@H](CO)C(F)(F)[C@H](O)[C@H]2O)cc1Cc1ccc2c(c1)CCO2 | 70 | 100 | 91 | – | – | – | – | – | – | –
7 | COc1cc(O)c([C@@H]2O[C@H](CO)[C@@](C)(F)[C@H](O)[C@H]2O)cc1Cc1ccc2c(c1)OCCO2 | 101 | 103 | 98 | 21.8 | 2.41 | 0.25 | 1.52 | 274 | 72 | –
